IC50 and selectivity ratio data for 36 molecules are collected here from ChEMBL document CHEMBL1140898, “Targeting the fatty acid biosynthesis enzyme, beta-ketoacyl-acyl carrier protein synthase III (PfKASIII), in the identification of novel antimalarial agents” (J Med Chem, 2009).

Broadly, the IC50 is the concentration that inhibits the measured activity by half.

Data set [1] can be described thus: Inhibition of Plasmodium falciparum KAS3 expressed in Escherichia coli assessed as transfer of [1-14C]acetyl-CoA to [1-14C]acetyl-ACP. The method in brief: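 Recombinant 6xHIS-tagged P. falciparum KASIII and 6xHIS-ACP expressed in E. coli and purified. Radiometric filter assay of [1-14C]-acetyl-CoA transfer to ACP, 25 min at 37 °C, quenched with 10% TCA. Product captured on P81 cellulose filters, washed with TCA and counted by scintillation. […] IC50 by variable-slope nonlinear regression, curves accepted at R2 >0.80.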

The subject of data set [2] is Plasmodium falciparum. Put plainly: Antimalarial activity against […] by [3H]hypoxanthine uptake. It counts as functional, organism-based.
Data set [3] concerns Plasmodium falciparum. Put plainly: Antimalarial activity against […] by [3H]hypoxanthine uptake. Format: functional, organism-based.
Data set [4] deals with Plasmodium falciparum. Nature of the data set: Antimalarial activity against Plasmodium falciparum TM91C235 by [3H]hypoxanthine uptake. It counts as functional, organism-based.
Data set [5] is described as follows: Therapeutic index, ratio of IC50 for mice (Mus musculus) J774.G8 cells to IC50 for chloroquine-resistant Plasmodium falciparum W2. The note with it: J774.G8 cells versus Plasmodium falciparum W2.
The nature of data set [6]: Cytotoxicity against mouse J774.G8 cells after 72 hrs by MTS assay. Format: cell-based. The method in brief: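 Murine J774 macrophage subclone G8 grown in DMEM with 10% fetal calf serum, 2 mM L-glutamine, 50 μg/mL gentamicin, 5% CO2, 37 °C. Seeded at 1 × 10^4 cells/well and left 24 h. Compound dilutions in medium or vehicle added, then 72 h exposure. MTS tetrazolium added for 1–2 h at 37 °C, OD read at 490 nm. Vehicle control values subtracted.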
For orientation: Tetrazolium dyes change colour on reduction, which living cells bring about.

Turning to `Oc1ccccc1SSc1ccccc1O`, the IC50 in data set [1] turned out to be 1.9 µM; in data set [2] it was 14.9 µM; in data set [3] it was 15 µM.
Taken in the same sequence, the figures for `O=[N+]([O-])c1c(Cl)sc(Cl)c1S(=O)(=O)Nc1ccc(C(F)(F)F)cc1` were 0.28 µM, 15.4 µM and 16.4 µM.
In the case of `Nc1ccc(S(=O)(=O)c2cc(O)ccc2O)cc1`, the IC50 is 63.8 µM in data set [1]; 5.3 µM in data set [4]; 0.79 µM in data set [2]; 3.6 µM in data set [3]; more than 1890 µM in data set [6]. The selectivity ratio in data set [5] was more than 472.
Take `Cc1ccc(S(=O)(=O)c2ccccc2)cc1`: the IC50 is 158 µM in data set [1]; 112 µM in data set [4]; 35.7 µM in data set [2]; 68.9 µM in data set [3]; 134 µM in data set [6]. Besides, the selectivity ratio in data set [5] came out at 1.9.
As to `Cc1ccc(S(=O)(=O)c2ccc3ccccc3c2)cc1`, the IC50 is 53.7 µM in data set [1]; more than 230 µM in data set [4]; more than 230 µM in data set [2]; more than 230 µM in data set [3]; more than 1770 µM in data set [6].
For the molecule `c1ccc(SSc2ccccc2)cc1`, the IC50 in data set [1] is 0.65 µM; in data set [2], 5 µM; in data set [3] it was 6.7 µM; in data set [6], 124 µM. Also, the selectivity ratio in data set [5] is 12.4.
For the molecule `O=C(O)c1ccc(NS(=O)(=O)c2ccccc2)cc1O`, the IC50 in data set [1] is 5 µM; in data set [2], more than 12.7 µM; in data set [3], more than 12.7 µM; in data set [6] it was more than 2540 µM.
As to `Oc1ccc2ccccc2c1SSc1c(O)ccc2ccccc12`, the IC50 in data set [1] was 0.13 µM; in data set [2] it was 7.2 µM; in data set [3], 6.6 µM; in data set [6], more than 1430 µM. Moreover, the selectivity ratio in data set [5] is more than 204.
Consider `Clc1ccc(SSSc2ccc(Cl)cc2)cc1`, for which the concentration for half-maximal inhibition (IC50) was 0.63 µM in data set [1], 2.5 µM in data set [2] and 2.1 µM in data set [3].
On to `Oc1ccc(Cl)cc1SSSc1cc(Cl)ccc1O`, for which the IC50 stood at 0.53 µM in data set [1], 2.3 µM in data set [2] and 1.4 µM in data set [3].
Consider `O=S(=O)(Nc1cccc(Cl)c1)c1ccccc1`, for which the IC50 in data set [1] was 195 µM; in data set [2] it was more than 49.9 µM; in data set [3] it was more than 49.9 µM; in data set [6], 31.3 µM. For the same molecule, the selectivity ratio in data set [5] was less than 0.62.
Turning to `O=S(=O)(Nc1ccc(C(F)(F)F)cc1)c1cc(Cl)sc1Cl`, the figures for the IC50 in data set [1], in data set [2] and in data set [3] were 2.2 µM, more than 49.9 µM and more than 49.9 µM, respectively.
For the molecule `C/C=C/CCCCCCCC(=O)NS(=O)(=O)c1ccc(N)cc1`, the IC50 in data set [1] is more than 1000 µM; in data set [2] it was more than 49.9 µM; in data set [3], more than 49.9 µM.
Take `Oc1ccc(S)cc1Cl`: the IC50 is 2.8 µM in data set [1], 5.2 µM in data set [2] and 4.7 µM in data set [3].
The corresponding values for `Oc1ccc(Sc2ccc(O)cc2O)c(O)c1` are 10.8 µM, more than 49.9 µM and more than 49.9 µM.
As for `Nc1ncc(S(=O)(=O)c2ccc(NO)cc2)s1`, the IC50 was 22 µM in data set [1], more than 55.3 µM in data set [4], 0.3 µM in data set [2] and more than 55.3 µM in data set [3].
Turning to `CCOC(=O)c1cnccc1C`, the IC50 in data set [1] is 4.9 µM; in data set [2] it was more than 49.9 µM; in data set [3] it was more than 49.9 µM.
With `CC(CN)CCC(C)(O)C(N)=O` (stereo not drawn), the values for the IC50 in data set [1], in data set [2] and in data set [3] were 0.24 µM, 24.7 µM and 14.6 µM, respectively.
For the molecule `C/C(=C/C(=O)OC(C)c1ccccc1)OP1(=O)OC(C)C(C)O1` (stereo not drawn), the IC50 is 25.8 µM in data set [1], 20.4 µM in data set [2] and more than 49.9 µM in data set [3].
Regarding `COc1ccc(C(=O)CSS(=O)(=O)c2ccccc2)cc1`, the IC50 in data set [1] worked out at 1.5 µM; in data set [2] it was 22.5 µM; in data set [3], 22.5 µM.
On to `Cc1cccc(C)c1/C=C/S(=O)(=O)c1ccccc1`, for which the IC50 in data set [1] is 448 µM; in data set [2], more than 50.1 µM; in data set [3], more than 50.1 µM; in data set [6], 706 µM. In addition, the selectivity ratio in data set [5] is less than 14.
Regarding `CCCCS(=O)(=O)CCOC(=O)c1ccc([N+](=O)[O-])cc1`, the IC50 in data set [1] is 0.32 µM; in data set [2] it was more than 41.2 µM; in data set [3], more than 41.2 µM; in data set [6], 33.6 µM. In addition, the selectivity ratio in data set [5] was less than 0.83.
As for `C/C(=C/c1ccccc1)S(=O)(=O)c1ccccc1`, the IC50 is 165 µM in data set [1], 28 µM in data set [2], more than 50.1 µM in data set [3] and 205 µM in data set [6]. The selectivity ratio in data set [5] is less than 4.1.
As to `Nc1ccc(S(=O)(=O)c2cc(O)c3ccccc3c2O)c(Cl)c1`, the IC50 is 0.13 µM in data set [1], 0.01 µM in data set [2] and 5.5 µM in data set [3].
Regarding `Cc1ccc(S/C=C/S(=O)(=O)Cc2ccccc2)cc1`, the IC50 in data set [1] is 0.52 µM; in data set [2] it was 3 µM; in data set [3], 5.8 µM; in data set [6], 0.85 µM. For the same molecule, the selectivity ratio in data set [5] is 0.15.
Consider `O=[N+]([O-])c1cc(S(=O)(=O)Nc2cc(C(F)(F)F)cc(C(F)(F)F)c2)sc1Nc1cc(C(F)(F)F)cc(C(F)(F)F)c1`, for which the IC50 in data set [1] stood at 5.2 µM; in data set [2], 10.3 µM; in data set [3] it was 11.4 µM.
The corresponding values for `O=c1ss/c(=N\c2ccccc2)n1-c1ccccc1` are 0.5 µM, 8 µM and 8 µM.
As to `Cc1ccc(SSSc2ccc(C)cc2)cc1`, the IC50 came to 1.4 µM in data set [1], 1.5 µM in data set [2] and 1.4 µM in data set [3].
On to `Cc1ccc(S(=O)(=O)c2cc(O)c3ccccc3c2O)cc1`, for which the IC50 in data set [1] was 0.38 µM; in data set [2], 3.6 µM; in data set [3] it was 3.2 µM; in data set [6], more than 3180 µM. The selectivity ratio in data set [5] was more than 1060.
Consider `Oc1ccc(Cl)cc1SSc1cc(Cl)ccc1O`, for which the IC50 in data set [1] came to 0.14 µM; in data set [2], 12.4 µM; in data set [3] it was 12 µM.
Regarding `Oc1c(Cl)cc(SSc2cc(Cl)c(O)c(Cl)c2Cl)c(Cl)c1Cl`, the IC50 turned out to be 0.24 µM in data set [1], 3.9 µM in data set [2] and 5.5 µM in data set [3].
Take `O=C(CN1CCN(c2ccc(CO)c(Br)c2)CC1)c1ccc([N+](=O)[O-])o1`: the IC50 came out at 3.2 µM in data set [1], 8.9 µM in data set [2] and 8.9 µM in data set [3].
As for `NC1CCC(S(=O)(=O)c2cc(O)c3ccccc3c2O)CC1` (stereo not drawn), the IC50 in data set [1] turned out to be 0.44 µM; in data set [2], 3.9 µM; in data set [3], 20.4 µM; in data set [6], 105 µM. Moreover, the selectivity ratio in data set [5] worked out at 5.3.
As for `Oc1ccc(Cl)cc1Sc1cc(Cl)ccc1O` [FENTICLOR], the IC50 in data set [1] was 3.1 µM; in data set [2] it was 20.5 µM; in data set [3] it was 21.5 µM.
Regarding `COc1ncnc(NS(=O)(=O)c2ccc(N)cc2)c1OC` [SULFADOXINE], the IC50 in data set [1] is more than 1000 µM; in data set [2], 0.04 µM; in data set [3], 6.1 µM; in data set [6], more than 1610 µM. In addition, the selectivity ratio in data set [5] was more than 269.
With `C=C/C(C)=C/[C@@]1(C)SC(=O)C(C)=C1O` [THIOLACTOMYCIN], the values for the IC50 in data set [1], in data set [2] and in data set [3] were more than 330 µM, 50 µM and 50 µM, respectively.
